Published values pooled from the literature.
Lines come from different studies, so protocols differ.
SLC18A2: Synaptic vesicular amine transporter (SLC18A2, Homo sapiens, UniProt Q05940)
Spike glycoprotein: Spike glycoprotein (Severe acute respiratory syndrome coronavirus 2, UniProt P0DTC2)

For `O=c1[nH]c2ccccc2n1CCCN1CCC(n2c(=O)[nH]c3cc(Cl)ccc32)CC1`, the IC50 was 0.058 µM (SLC18A2; transporter uptake, inhibitor).
`CC[C@H](C)[C@H](NC(=O)[C@H](CCCCNC(=O)CN(CCNC(=O)CN(CCNC(=O)CN(CCNC(=O)CN(CCNC(=O)[C@H](CCCNC(=N)N)NC(C)=O)C(=O)Cn1ccc(N)nc1=O)C(=O)Cn1cnc2c(=O)[nH]c(N)nc21)C(=O)Cn1cnc2c(=O)[nH]c(N)nc21)C(=O)Cn1ccc(N)nc1=O)NC(=O)[C@H](CC(=O)O)NC(=O)[C@H](CO)NC(=O)[C@@H](NC(=O)[C@H](CCCNC(=N)N)NC(=O)[C@H](CCSC)NC(=O)[C@H](CO)NC(=O)[C@H](C)NC(=O)[C@H](CCC(=O)O)NC(=O)[C@H](C)NC(=O)[C@H](Cc1c[nH]cn1)NC(=O)CNC(=O)[C@H](CC(C)C)NC(=O)[C@H](CCC(=O)O)NC(=O)[C@H](CC(=O)O)NC(=O)[C@H](CC(C)C)NC(=O)[C@H](CC(C)C)NC(=O)[C@H](CCCNC(=N)N)NC(=O)[C@H](CCS)NC(=O)[C@H](CCCC(=O)NCCN(CC(=O)NCCN(CC(=O)NCCN(CC(=O)NCCN(CC(=O)N[C@@H](CCCNC(=N)N)C(N)=O)C(=O)Cn1cnc2c(=O)[nH]c(N)nc21)C(=O)Cn1ccc(N)nc1=O)C(=O)Cn1ccc(N)nc1=O)C(=O)Cn1cnc2c(=O)[nH]c(N)nc21)NC(=O)[C@H](CCC(=O)O)NC(=O)[C@H](Cc1ccc(O)cc1)NC(=O)[C@@H](NC(=O)[C@H](CCCCN)NC(=O)[C@H](CCC(N)=O)NC(=O)[C@H](CC(C)C)NC(=O)[C@@H](NC(=O)[C@H](Cc1c[nH]c2ccccc12)NC(=O)[C@H](CCC(=O)O)NC(=O)[C@H](CCCCN)NC(=O)[C@H](CC(=O)O)NC(C)=O)[C@@H](C)CC)[C@@H](C)CC)C(C)C)C(=O)N[C@@H](Cc1ccc(O)cc1)C(=O)N[C@@H](CCC(=O)O)C(=O)N[C@@H](Cc1ccccc1)C(=O)N[C@@H](CCSC)C(=O)N[C@@H](CCCCN)C(=O)N[C@@H](CCCCN)C(N)=O` gave a Kd of 0.0052 µM (Spike glycoprotein; binding, SPR).
`Cn1c(=O)c2[nH]cnc2n(C)c1=O` has an IC50 of 5.6 µM (Solute carrier family 22 member 11 (SLC22A11, Homo sapiens, UniProt Q9NSA0); transporter uptake, inhibitor).
For `COc1ccc(C(=O)Nc2ccc3c(c2)C=CCP(=O)(O)O3)cc1`, the Ki was greater than 10 µM (Carbonic anhydrase 1 (CA1, Homo sapiens, UniProt P00915); enzyme activity, inhibitor, stopped-flow).
For `CCOC(=O)c1ccc(OC(=O)CCCCCN=C(N)N)cc1`, the IC50 was 0.316 µM (Plasminogen (PLG, Homo sapiens, UniProt P00747); enzyme activity, inhibitor).
With `COc1cc(CCNC(C)c2ccccc2O)c(OC)cc1C#N` (stereo not drawn) the Ki was 0.912 µM (Alpha-2A adrenergic receptor (ADRA2A, Homo sapiens, UniProt P08913); cell-free assay, radioligand).
With `O=c1[nH]c2ccccc2n1C1CCN(CCCC(c2ccc(F)cc2)c2ccc(F)cc2)CC1` the IC50 was 0.386 µM (SLC18A2; transporter uptake, inhibitor, radiometric; cell membranes).
`O=C(Nc1ccc2c(c1)C=CCP(=O)(O)O2)c1ccccc1Br` gave a Ki of greater than 10 µM (Carbonic anhydrase 2 (CA2, Homo sapiens, UniProt P00918); enzyme activity, inhibitor, stopped-flow).
`CC[C@H](C)[C@H](NC(=O)[C@H](CCCCNC(=O)CN(CCNC(=O)CN(CCNC(=O)CN(CCNC(=O)CN(CCNC(=O)[C@H](CCCNC(=N)N)NC(C)=O)C(=O)Cn1ccc(N)nc1=O)C(=O)Cn1cnc2c(=O)[nH]c(N)nc21)C(=O)Cn1cnc2c(=O)[nH]c(N)nc21)C(=O)Cn1ccc(N)nc1=O)NC(=O)[C@H](CC(=O)O)NC(=O)[C@H](CO)NC(=O)[C@@H](NC(=O)[C@H](CCCNC(=N)N)NC(=O)[C@H](CCSC)NC(=O)[C@H](CO)NC(=O)[C@H](C)NC(=O)[C@H](CCC(=O)O)NC(=O)[C@H](C)NC(=O)[C@H](Cc1c[nH]cn1)NC(=O)CNC(=O)[C@H](CC(C)C)NC(=O)[C@H](CCC(=O)O)NC(=O)[C@H](CC(=O)O)NC(=O)[C@H](CC(C)C)NC(=O)[C@H](CC(C)C)NC(=O)[C@H](CCCNC(=N)N)NC(=O)[C@H](CS)NC(=O)[C@H](CCCC(=O)NCCN(CC(=O)NCCN(CC(=O)NCCN(CC(=O)NCCN(CC(=O)N[C@@H](CCCNC(=N)N)C(N)=O)C(=O)Cn1cnc2c(=O)[nH]c(N)nc21)C(=O)Cn1ccc(N)nc1=O)C(=O)Cn1ccc(N)nc1=O)C(=O)Cn1cnc2c(=O)[nH]c(N)nc21)NC(=O)[C@H](CCC(=O)O)NC(=O)[C@H](Cc1ccc(O)cc1)NC(=O)[C@@H](NC(=O)[C@H](CCCCN)NC(=O)[C@H](CCC(N)=O)NC(=O)[C@H](CC(C)C)NC(=O)[C@@H](NC(=O)[C@H](Cc1c[nH]c2ccccc12)NC(=O)[C@H](CCC(=O)O)NC(=O)[C@H](CCCCN)NC(=O)[C@H](CC(=O)O)NC(C)=O)[C@@H](C)CC)[C@@H](C)CC)C(C)C)C(=O)N[C@@H](Cc1ccc(O)cc1)C(=O)N[C@@H](CCC(=O)O)C(=O)N[C@@H](Cc1ccccc1)C(=O)N[C@@H](CCSC)C(=O)N[C@@H](CCCCN)C(=O)N[C@@H](CCCCN)C(N)=O` has a Kd of 0.027 µM (Spike glycoprotein; binding, SPR).
